Screening data as filed in PubChem BioAssay.
Sampled rows, rich in hits. Any-hit rate of the full collection: about 3.5%.
MrgX1 ag – human MrgX1 receptor agonism, primary screen. Q96LB2. MrgX1-HEK293 cells, Fluo-4 calcium fluorescence, agonist mode; active compounds read high. B-score at 10 µM. hit rate 0.44% among 310,000;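 active = calcium response B-score plate-corrected fluorescence ratio at least 3 library SD, with starting fluorescence B-score inside 5 SD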
Target sequence (Q96LB2 whole entry, looked up): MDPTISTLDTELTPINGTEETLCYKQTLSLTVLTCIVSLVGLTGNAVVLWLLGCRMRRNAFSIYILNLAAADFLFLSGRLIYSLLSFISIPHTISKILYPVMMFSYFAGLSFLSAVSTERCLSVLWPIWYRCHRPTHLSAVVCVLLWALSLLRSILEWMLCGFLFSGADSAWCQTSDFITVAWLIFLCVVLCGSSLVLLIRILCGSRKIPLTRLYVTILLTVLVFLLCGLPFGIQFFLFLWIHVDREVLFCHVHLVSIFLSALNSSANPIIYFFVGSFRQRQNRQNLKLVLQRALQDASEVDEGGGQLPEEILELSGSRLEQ
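Test system: HEK293 cells stably expressing human MrgX1 receptor; Input: fifteen thousand cells per well; Dosing: compound delivered in addition one of three; Schedule: overnight seeding, then 1 h dark dye loading; Technique: Fluo-4 NW calcium fluorescence; Measure: B-scored fluorescence response ratio; Controls: positive and negative controls per plate.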
MrgX1 antagonist – blocks BAM8-22 activation of human MrgX1 receptor; AID 588676; Q96LB2; hit rate 1.3% among 310,000; MRGX1-HEK293 calcium flux, Fluo-4, BAM8-22 antagonism; active compounds read low; B-score at 10 µM;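 active = calcium-response B-score plate-corrected more than 3 library SD below zero, starting fluorescence within 5 deviations, no agonist response on first addition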;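 also: peak minus trough fluorescence over baseline after final BAM8-22 challenge near maximal dose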
RGS4 act – potentiators or activators of RGS4; hit rate 0.92% among 310,000; HEK293 M3R/inducible RGS4, carbachol calcium flux Fluo4; active compounds read low; B-score at 10 µM; AID 463111;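 active = B-score of the integrated calcium signal more than 4 SD below the library mean, with starting fluorescence not abnormally high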;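 also: negative B-score means reduced calcium response which marks RGS4 activation or potentiation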
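System – HEK293 FlpIn-TREx cells, stable M3R, doxycycline-inducible RGS4 · Reagent – ECmax carbachol challenge · Times – compound preincubation 20 min at room temperature before agonist · Technique – Fluo4 fluorescence kinetic imaging of calcium · Measure – B score of integrated Fluo4 ratio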
MrgX1 PAM – human MrgX1 positive allosteric modulation, primary screen | Q96LB2 | hit rate 0.63% among 310,000 | B-score at 10 µM | AID 588675 | MrgX1-HEK293, Fluo-4 calcium flux, FDSS; active compounds read high;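 active = plate-corrected calcium response at least 3 library SD above typical, normal starting fluorescence, not activating the receptor alone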;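 also: compound read alongside a low EC10 to EC30 dose of BAM8-22 agonist; peak minus trough fluorescence over baseline measured at the second addition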
RGS4 block – inhibitors of human RGS4. P49798. HEK293 M3R/RGS4 inducible, Fluo-4 calcium flux; active compounds read high; triggered by carbachol at its EC20. B-score at 10 µM. hit rate 0.45% among 310,000. AID 463165;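 active = B-score, a plate-corrected calcium signal, over three deviations above library mean, with baseline fluorescence within five deviations of library mean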;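 also: RGS4 expression induced by doxycycline in cells with stable M3 receptor; B-score is computed from the integrated fluorescence ratio over baseline after carbachol; higher B-score means a larger calcium signal and so more RGS4 inhibition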
Target sequence (P49798 whole entry, looked up): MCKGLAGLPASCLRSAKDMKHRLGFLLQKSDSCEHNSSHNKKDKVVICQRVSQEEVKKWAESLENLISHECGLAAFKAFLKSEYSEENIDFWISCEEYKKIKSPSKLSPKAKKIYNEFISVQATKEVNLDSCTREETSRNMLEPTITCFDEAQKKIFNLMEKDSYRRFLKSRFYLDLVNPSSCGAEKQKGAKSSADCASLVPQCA
RGS4 inh valid – RGS4 inhibitor validation; shares compounds with RGS4 block; HEK293 M3R/RGS4, carbachol calcium Fluo-4 fluorescence; carbachol added at its EC20; 0 = buffer wells, 100 = carbachol control; calcium response, % at 10 µM; hit rate 65% among 1,700; AID 492999;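 active = duplicate-averaged calcium response above the buffer-only control mean plus 5 SD of those controls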;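 also: integrated fluorescence ratio F max minus min over baseline F0; higher response in RGS4-induced cells means RGS4 inhibition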
RGS4 uninduced – non-induced cell nonspecific activity of RGS4 inhibitors; shares compounds with RGS4 block; HEK293 M3R non-induced, carbachol calcium Fluo-4; submaximal (EC20) carbachol stimulus; buffer wells 0%, carbachol control wells 100%; activity (percent), % at 10 µM; hit rate 20% among 1,900; call rule not given here;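 also: RGS4 induction absent so cells express M3R without RGS4; higher means more calcium signal and flags a non-specific hit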
M3R basal Ca ctr – second RGS4 inhibitor counter-screen in uninduced cells lacking carbachol; shares compounds with RGS4 block; HEK293 M3R/RGS4 non-induced, Fluo-4 calcium, no carbachol; normalised: buffer wells 0%, carbachol wells 100%; calcium response (agonist-mode artifact), % at 10 µM; hit rate 22% among 1,900; AID 493001;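 active = duplicate-averaged calcium rise in uninduced cells above buffer wells' mean plus 5 SD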
Large screens that a line does not name were inactive (follow-up assays come after a bar, where shown).

CCOC(=O)CSC1=NC(=O)/C(=C\c2ccc(Cl)cc2)S1	none | RGS4 inh valid inactive | RGS4 uninduced inactive | M3R basal Ca ctr 18%
CC(C)=CCC12Oc3cc(O)ccc3C1(O)Oc1cc(O)c([C@H]3C=C(C)CC(c4ccc(O)cc4O)[C@H]3C(=O)c3ccc(O)cc3O)c(O)c1C2=O (some centres not stated)	RGS4 block 15 | RGS4 inh valid 24% | RGS4 uninduced inactive | M3R basal Ca ctr inactive
O=c1c(O)c(-c2ccc(O)c(O)c2)oc2cc(O)cc(O)c12	MrgX1 PAM 8.8, RGS4 block 5 | RGS4 inh valid 34% | RGS4 uninduced 40% | M3R basal Ca ctr inactive
CC(C)NC(C(=O)Nc1cc(Cl)cc(Cl)c1)c1ccccc1 (configuration not stated)	none
Cc1cc(/C=C2\C(=N)N3N=C(CC(=O)N4CCOCC4)SC3=NC2=O)c(C)n1Cc1ccccc1	none
CCc1ccc2nc(N3C(=O)C(O)=C(C(=O)c4ccco4)C3c3cccs3)sc2c1 (configuration not stated)	none
Cc1ccc(N2C(=O)/C(=C/c3cccnc3)SC2=S)cc1	none | RGS4 uninduced inactive | M3R basal Ca ctr inactive
O=C(/C=C/NNC(=O)c1ccccc1)c1ccccc1	none | RGS4 uninduced inactive | M3R basal Ca ctr inactive
NC(=O)CC(NC(=O)Cc1ccc(Br)cc1)c1ccc(NC2CCCC2)c([N+](=O)[O-])c1 (configuration not stated)	none | RGS4 inh valid inactive | RGS4 uninduced inactive | M3R basal Ca ctr inactive
COc1ccc(-n2c(SCC#N)nnc2-c2ccc(NS(=O)(=O)c3ccc(C)cc3)cc2)cc1	RGS4 block 7.19 | RGS4 inh valid 13.0% | RGS4 uninduced inactive | M3R basal Ca ctr inactive
O=C(O)c1ccc(N2N=C(c3ccccc3)CC2c2ccccc2)cc1 (configuration not stated)	none
O=C(CC1C(=O)NCCN1C(=O)c1ccc(Cl)cc1)Nc1ccc(F)cc1 (configuration not stated)	none | RGS4 inh valid inactive | RGS4 uninduced inactive | M3R basal Ca ctr inactive
c1ccc(-c2nc(N3CCN(c4ccccc4)CC3)nc(-n3ccnc3)n2)cc1	none
CNC(=S)N1CCN(C(=O)C2CCCO2)CC1 (configuration not stated)	RGS4 block 4.73 | RGS4 inh valid inactive | RGS4 uninduced inactive | M3R basal Ca ctr inactive
Fc1ccc2c(c1)/C(=N/Nc1ccccn1)CCS2	RGS4 block 11.7 | RGS4 inh valid 14.5% | RGS4 uninduced inactive | M3R basal Ca ctr inactive
COc1ccc(C(=O)NCC(c2ccco2)N2CCc3ccccc32)c(OC)c1 (configuration not stated)	none
COc1ccc(/C=C2\Oc3cc(OCC(=O)N4CCC(C(=O)O)CC4)ccc3C2=O)c(OC)c1	none
Cc1c(OC(C)C(=O)NCCCN2CCOCC2)ccc2c3c(c(=O)oc12)CCC3 (configuration not stated)	none
Cc1c(/C=N/NC(=O)CNc2ccccc2)c2ccccn2c1C(=O)c1ccc(Cl)cc1	RGS4 block 15 | RGS4 inh valid 20% | RGS4 uninduced inactive | M3R basal Ca ctr 68%
CNc1ccc([N+](=O)[O-])cc1-c1nc2ccccc2[nH]c1=O	none
C/C(=N\NC(=O)C1CC1)c1ccc(Cl)c(Cl)c1	none
COc1ccccc1N1CCN(C(=O)CCNS(=O)(=O)c2cc(Br)cnc2N)CC1	none
Cc1c(Cl)ccc2c(C(N)=O)cc(-c3ccccn3)nc12	none
COc1cc(C=C2C(=O)c3ccccc3C2=O)cc(OC)c1	RGS4 block 7.5 | RGS4 inh valid 8.5% | RGS4 uninduced inactive | M3R basal Ca ctr inactive
Cc1nn(CC(=O)N2CCOCC2)c(=O)c2ccccc12	none
Cc1ccc(S(=O)(=O)c2cnc3cc(C)nn3c2N)cc1	none
Cc1ccccc1NC(=O)C(=Cc1ccc(C(=O)O)cc1)C(=O)Nc1ccccc1C	RGS4 block 10 (no result: MrgX1 ag, MrgX1 antagonist, MrgX1 PAM) | RGS4 inh valid 53% | RGS4 uninduced inactive | M3R basal Ca ctr inactive
Cc1sc2nc(CN(Cc3ccccc3)C(=O)NC3CCCCC3)[nH]c(=O)c2c1C	RGS4 block 5.1 | RGS4 inh valid inactive | RGS4 uninduced inactive | M3R basal Ca ctr inactive
N#C/C(=C/c1ccc(O)c(O)c1)C(=O)NCc1ccc(Cl)cc1	MrgX1 PAM 13, RGS4 block 7.6 | RGS4 inh valid inactive | RGS4 uninduced inactive | M3R basal Ca ctr inactive
Cc1ncc(CN2CCCC(C(=O)Nc3ccc(-c4cscn4)cc3)C2)cn1 (configuration not stated)	none
COc1ccc(NC(=O)CN(C)C(=O)c2cccc(S(=O)(=O)Nc3ccccc3Cl)c2)cc1	none
NC(=O)N/N=C/c1c(Sc2nnnn2-c2ccccc2)nc2ccccn2c1=O	RGS4 block 12 | RGS4 inh valid 11.0% | RGS4 uninduced inactive | M3R basal Ca ctr inactive
Nc1nn2cc(-c3ccccc3)nc2c2ccccc12	none | RGS4 uninduced inactive | M3R basal Ca ctr inactive
O=C(N/C(=C/c1ccc([N+](=O)[O-])cc1)C(=O)N1CCOCC1)c1ccco1	none
O=C1/C(=C/c2ccc(O)c([N+](=O)[O-])c2)SC(=S)N1Cc1ccccc1	MrgX1 antagonist -5.7, RGS4 block 7.8 | RGS4 inh valid 11% | RGS4 uninduced 37% | M3R basal Ca ctr inactive
COc1ccc(N2CC(C(=O)NC3CCSC3=O)CC2=O)cc1 (configuration not stated)	none
COc1ccccc1CN=C1NC(=O)C(CC(=O)Nc2ccc(C(C)=O)cc2)S1 (configuration not stated)	none | RGS4 inh valid inactive | RGS4 uninduced inactive | M3R basal Ca ctr inactive
N#C/C(=C\c1cc([N+](=O)[O-])ccc1Cl)C(N)=O	RGS4 block 5.8 | RGS4 inh valid 12% | RGS4 uninduced inactive | M3R basal Ca ctr 8.5%
N#C/C(=C/c1cccc(O)c1)C(=O)NCc1ccc(Cl)cc1	RGS4 block 5.9 | RGS4 inh valid 80% | RGS4 uninduced 73% | M3R basal Ca ctr inactive
O=C(O)c1c2c(nc3ccccc13)/C(=C/c1ccccc1[N+](=O)[O-])CCC2	none
CCCc1nnc2n1N=C(c1ccc(OC)c(OC)c1)CS2	RGS4 block 7.41 | RGS4 inh valid 12.5% | RGS4 uninduced 28.5% | M3R basal Ca ctr inactive
CN(C)CCNC(=S)Nc1ccccc1Cl	none
Cc1ccc(N2C(=O)Cc3ccccc3C2=O)cc1	none | RGS4 inh valid inactive | RGS4 uninduced inactive | M3R basal Ca ctr inactive
CC(C)(C)c1ccc(C(=O)N/C(=C\c2cccc([N+](=O)[O-])c2)C(=O)Nc2cccc(C(=O)O)c2)cc1	none
COc1ccc(-c2c(=O)n(OC)c3ccccc3[n+]2[O-])cc1OC	RGS4 block 7.25 | RGS4 inh valid inactive | RGS4 uninduced inactive | M3R basal Ca ctr inactive
